Measured values published in ChEMBL document CHEMBL1156856, “Design, synthesis, and biological evaluation of novel estradiol-bisphosphonate conjugates as bone-specific estrogens” (Bioorg Med Chem, 2010).
Active and inactive are the calls of the source. The calls are words filed in the database; no cut-off is given here.

Columns and labels:
Rattus norvegicus [1] = assay: Estrogenic activity in uterus of ovariectomized Sprague-Dawley rat assessed as increase in uterus weight at 0.1 mg/kg, iv administered three times per week for 4 weeks on the first, second, and fifth days; format: functional, organism-based; parameters: dose 0.1 mg/kg
In short: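 Female SD rats, 7 weeks old on arrival, were housed 4 weeks, weight-matched into groups, and bilaterally ovariectomized, with sham-operated controls. Conjugate was given iv at 0.1 mg/kg the day after surgery in 1% carboxymethyl cellulose plus 1% citrate buffer. Uterine weight was the read-out.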

Rattus norvegicus [2] = assay: Estrogenic activity in bone of ovariectomized Sprague-Dawley rat assessed as increase in bone mass at 0.1 mg/kg, iv administered three times per week for 4 weeks on the first, second, and fifth days; format: functional, organism-based; parameters: dose 0.1 mg/kg
In short: (§1)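 Female SD rats, 7 weeks old on arrival, were housed 4 weeks and assigned to groups matched for mean body weight. All except sham controls were bilaterally ovariectomized. The next day they received conjugate at 0.1 mg/kg iv in 1% carboxymethyl cellulose plus 1% citrate buffer. Bone effect was read as secondary-spongiosa bone volume of the left tibia and ash weight of the right femur.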

Rattus norvegicus [3] = assay: Bisphosphonate activity in ovariectomized Sprague-Dawley rat assessed as suppression of Ca2+ ion release from bone at 0.1 mg/kg, iv administered three times per week for 4 weeks on the first, second, and fifth days; format: functional, organism-based; parameters: dose 0.1 mg/kg
In short: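 In rats, bisphosphonate activity was measured as suppression of PTHrp-induced Ca2+ ion release from bone.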

[4] = biological target: T1, Estrogen receptor (Rattus norvegicus) (UniProt P06211); assay: Ratio of binding affinity of compound to estradiol at rat uterus estrogen receptor by competitive binding assay
T1 sequence (whole entry): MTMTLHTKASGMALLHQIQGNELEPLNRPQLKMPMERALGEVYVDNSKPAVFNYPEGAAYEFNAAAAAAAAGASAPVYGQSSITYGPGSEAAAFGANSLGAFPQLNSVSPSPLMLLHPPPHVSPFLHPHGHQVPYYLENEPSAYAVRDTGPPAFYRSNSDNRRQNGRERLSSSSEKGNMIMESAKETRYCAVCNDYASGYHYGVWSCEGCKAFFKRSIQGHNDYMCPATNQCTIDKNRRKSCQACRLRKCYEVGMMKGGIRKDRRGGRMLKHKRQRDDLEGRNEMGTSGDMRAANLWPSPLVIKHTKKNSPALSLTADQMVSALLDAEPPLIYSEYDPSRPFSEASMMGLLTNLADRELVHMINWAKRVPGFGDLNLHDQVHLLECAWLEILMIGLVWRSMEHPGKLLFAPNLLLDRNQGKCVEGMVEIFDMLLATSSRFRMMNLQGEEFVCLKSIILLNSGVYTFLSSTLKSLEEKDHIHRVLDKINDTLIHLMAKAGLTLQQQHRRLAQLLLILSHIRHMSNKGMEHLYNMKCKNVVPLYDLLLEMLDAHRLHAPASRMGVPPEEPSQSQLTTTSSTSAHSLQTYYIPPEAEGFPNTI

Rattus norvegicus [5] = assay: Estrogenic activity in bone of ovariectomized Sprague-Dawley rat assessed as increase in bone mass at 0.1 mg/kg, iv administered three times per week for 4 weeks on the first, second, and fifth days co-administered with antiestrogen fulvaestrant; format: functional, organism-based; parameters: dose 0.1 mg/kg; in short: as §1

SMILES | Activity (Rattus norvegicus [1]) | also measured
C[C@]12CC[C@@H]3c4ccc(OC(=O)NCCC(=O)NC(P(=O)(O)O)P(=O)(O)O)cc4CC[C@H]3[C@@H]1CC[C@@H]2O | inactive | Activity (Rattus norvegicus [2]): Active; Activity (Rattus norvegicus [3]): inactive; Ratio [4]: 2000; Activity (Rattus norvegicus [5]): inactive
C[C@]12CC[C@@H]3c4ccc(O)cc4CC[C@H]3[C@@H]1CC[C@@H]2OC(=O)CC(=O)NC(P(=O)(O)O)P(=O)(O)O | inactive | 
CC(C)(C(=O)NC(P(=O)(O)O)P(=O)(O)O)C(=O)O[C@H]1CC[C@H]2[C@@H]3CCc4cc(O)ccc4[C@H]3CC[C@]12C | inactive | 
C[C@]12CC[C@@H]3c4ccc(OC(=O)CC(=O)NC(P(=O)(O)O)P(=O)(O)O)cc4CC[C@H]3[C@@H]1CC[C@@H]2O | inactive | 
C[C@]12CC[C@@H]3c4ccc(O)cc4CC[C@H]3[C@@H]1CC[C@@H]2OC(=O)c1ccccc1C(=O)NC(P(=O)(O)O)P(=O)(O)O | inactive | 
C[C@]12CC[C@@H]3c4ccc(O)cc4CC[C@H]3[C@@H]1CC[C@@H]2O | Active | Activity (Rattus norvegicus [2]): Active
C[C@]12CC[C@@H]3c4ccc(O)cc4CC[C@H]3[C@@H]1CC[C@@H]2OC(=O)CCNC(=O)NC(P(=O)(O)O)P(=O)(O)O | inactive | 
